Measurements from ChEMBL document CHEMBL1122835, “Synthesis and pharmacology of the potent angiotensin-converting enzyme inhibitor N-[1(S)-(ethoxycarbonyl)-3-phenylpropyl]-(S)-alanyl-(S)-pyroglutamic acid” (J Med Chem, 1985).

Experiments:
Rattus norvegicus [1] = organism: Rattus norvegicus; test: Effective dose was determined to increase the vasoResponse in rat; format: functional
Method in brief: (§1)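 Anesthetized (pentobarbital/barbital ip) male Charles River CD rats, 380–500 g, kept at 37 °C. Femoral artery blood pressure recorded. Control depressor response to bradykinin 1 μg/kg iv, then cumulative iv drug in 0.9% saline (1 mL/kg), 0.0033–0.27 mg/kg. Bk challenge 5 min after each dose. ED50 = dose giving a 50% change from control, by linear regression; N = 8.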

Rattus norvegicus [2] = test: Hypotensive activity was determined in low-sodium treated rat, dose 3 mg/kg administered orally at 5 hr; format: functional; conditions: route oral
Method in brief: (§2)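 Male CD rats, 11 weeks old, kept on a sodium-deficient diet for 3 weeks and fasted overnight, were dosed orally with aqueous solutions (5 mL/kg), water as control. Systolic pressure measured by tail cuff at the stated post-dose time. ANOVA with Duncan's test.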

Canis familiaris [3] = test: Effect on pressor response of angiotensin II in anesthetized dog, dose 0.9 mg/kg administered intravenously; format: functional, Canis lupus familiaris; conditions: route intravenous
Method in brief: (§3)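 Mongrel dogs, 7.3–15.5 kg, anesthetized with barbital/pentobarbital iv, tracheotomized and vagotomized, n = 4. Cumulative iv doses in saline (0.2 mL/kg) spaced 30 min apart. AI and AII 1 μg/kg iv challenges given after each dose; the second pre-dose set served as control.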

Canis familiaris [4] = test: Effect on pressor response of angiotensin II in conscious dog at 60-65 min, dose 0.5 mg/kg administered orally; format: functional, Canis lupus familiaris; conditions: route oral
Method in brief: (§4)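 Conscious fasted mongrel dogs of both sexes, 6.8–15.3 kg, with femoral cannulas. Drug given orally in 0.25% methylcellulose with 3% glycerin (2 mL/kg), n = 4 per dose. AI 0.3, AII 0.1 and NE 1 μg/kg iv challenges. The second pre-dose set served as control; response measured at 60–65 min post-dose.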

Rattus norvegicus [5] = test: Change in heart rate was determined in renal hypertensive rat, administered orally at a dose 10 mg/kg; format: functional; conditions: route oral
Method in brief: (§5)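 Renal hypertensive rats were prepared by clipping the left renal artery (0.22-mm clip) in 4-week-old male CD rats and held 6 weeks. Overnight-fasted rats were dosed orally with aqueous solution (5 mL/kg), water as control. Tail-cuff systolic pressure and heart rate measured 2 h post-dose. ANOVA with Duncan's test; ED30 by linear regression.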

Rattus norvegicus [6] = test: Effect on systolic blood pressure was determined in renal hypertensive rat, administered orally at a dose 10 mg/kg; format: functional, Artery; conditions: route oral; method in brief: as §5
Rattus norvegicus [7] = test: Effect on vasopressor response caused by angiotensin I (AI) in anesthetized normotensive rat, administered intravenously at dose 0.010 mg/kg; format: functional; conditions: dose 0.01 mg/kg; route intravenous
Method in brief: (§6)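 Male Charles River CD rats, 380–500 g, anesthetized with pentobarbital Na 15 mg/kg plus barbital 220 mg/kg ip, held at 37 °C. Femoral artery pressure recorded. AI 0.3 μg/kg and AII 0.1 μg/kg given iv as challenges. Cumulative iv drug in saline, 0.01–0.81 mg/kg, each dose followed by AI/AII challenges at 5-min intervals. ED50 = 50% change from control response, by linear regression.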

Rattus norvegicus [8] = test: Hypotensive activity was determined in low-sodium treated rat, dose 10 mg/kg administered orally at 5 hr; format: functional; conditions: route oral; method in brief: as §2
Canis familiaris [9] = test: Effect on pressor response of angiotensin I in conscious dog at 60-65 min, dose 0.5 mg/kg administered orally; format: functional, Canis lupus familiaris; conditions: route oral; method in brief: as §4
Rattus norvegicus [10] = test: Percent decrease in angiotensin I pressor response was measured in rat, administered intravenously at dose 0.81 mg/kg; format: functional; conditions: route intravenous
Method in brief: (§7)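 Anesthetized (pentobarbital Na 15 mg/kg + barbital 220 mg/kg ip), tracheotomized male Charles River CD rats, 380–500 g, femoral cannulas, heated board at 37 °C. Control pressor responses to angiotensin I 0.3 μg/kg then angiotensin II 0.1 μg/kg iv; drug iv in 0.9% saline (free base), AI and AII repeated at 5-min intervals, cumulative 0.01–0.81 mg/kg. Peak arterial pressure rise versus control.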

Rattus norvegicus [11] = test: Activity against the bradykinin Response in anesthetized normotensive rat, administered intravenously at dose 0.090 mg/kg; format: functional; conditions: dose 0.09 mg/kg; route intravenous; method in brief: as §1
Rattus norvegicus [12] = test: Change in heart rate was determined in renal hypertensive rat, administered orally at a dose 30 mg/kg; format: functional; conditions: route oral; method in brief: as §5
Canis familiaris [13] = test: Effect on pressor response of angiotensin II in anesthetized dog, dose 0.1 mg/kg administered intravenously; format: functional, Canis lupus familiaris; conditions: route intravenous; method in brief: as §3
Canis familiaris [14] = test: Effect on pressor response of angiotensin I in anesthetized dog, dose 0.1 mg/kg administered intravenously; format: functional, Canis lupus familiaris; conditions: route intravenous; method in brief: as §3
Rattus norvegicus [15] = test: Activity against the bradykinin Response in anesthetized normotensive rat, administered intravenously at dose 0.030 mg/kg; format: functional; conditions: dose 0.03 mg/kg; route intravenous; method in brief: as §1
[16] = Half life was determined; format: ADME; conditions: rat
Method in brief: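 Rats anesthetized with pentobarbital/barbital received a single iv dose, 0.2 or 0.08 mg/kg. AI 0.3 μg/kg iv given at 5 min, then every 10 min for 210 min. Half-life = time for the AI pressor response to fall to 50% of its peak inhibition.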

Rattus norvegicus [17] = test: Percent decrease in angiotensin I pressor response was measured in rat, administered intravenously at dose 0.090 mg/kg; format: functional; conditions: dose 0.09 mg/kg; route intravenous; method in brief: as §7
Rattus norvegicus [18] = test: Percent decrease in angiotensin I pressor response was measured in rat, administered intravenously at dose 0.010 mg/kg; format: functional; conditions: dose 0.01 mg/kg; route intravenous; method in brief: as §7
Rattus norvegicus [19] = organism: Rattus norvegicus; test: Dose required to reduce systolic blood pressure by 30 mmHg; format: functional; conditions: Artery
Method in brief: (§8)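 Male SHR, 13 weeks old, given HCTZ 25 mg/kg po in 0.25% methylcellulose daily for 3 days. Drug given orally in water (5 mL/kg) 1 h after the third dose. Tail-cuff systolic pressure and pulse-count heart rate taken 1.5 h later after 20 min warming at 38 °C. ANOVA with Duncan's test; ED30 by linear regression.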

Rattus norvegicus [20] = test: Hypotensive activity was determined in low-sodium treated rat, dose 30 mg/kg administered orally at 2 hr; format: functional; conditions: route oral; method in brief: as §2
Rattus norvegicus [21] = organism: Rattus norvegicus; test: Dose required to reduce systolic blood pressure by 30 mmHg in renal hypertensive rat; format: functional; conditions: Artery; method in brief: as §5
Canis familiaris [22] = test: Effect on pressor response of angiotensin I in conscious dog at 60-65 min, dose 1 mg/kg administered orally; format: functional, Canis lupus familiaris; conditions: route oral; method in brief: as §4
Rattus norvegicus [23] = test: Change in heart rate was determined at a dose 30 mg/kg; format: functional; method in brief: as §8
Rattus norvegicus [24] = test: Change in heart rate was determined at a dose 3 mg/kg; format: functional; method in brief: as §8
Rattus norvegicus [25] = test: Effect on vasopressor response caused by angiotensin I (AI) in anesthetized normotensive rat, administered intravenously at dose 0.27 mg/kg; format: functional; conditions: route intravenous; method in brief: as §6
Rattus norvegicus [26] = test: Effect on systolic blood pressure was determined in renal hypertensive rat, administered orally at a dose 30 mg/kg; format: functional, Artery; conditions: route oral; method in brief: as §5
Rattus norvegicus [27] = test: Effect on systolic blood pressure was determined in renal hypertensive rat, administered orally at a dose 3 mg/kg; format: functional, Artery; conditions: route oral; method in brief: as §5

Which ED50 (Rattus norvegicus [1]) does the source give for `CCOC(=O)[C@H](CCc1ccccc1)N[C@@H](C)C(=O)N1C(=O)CC[C@H]1C(=O)O` here?
Its ED50 is 0.012 mg/kg.

And the Activity (Rattus norvegicus [2])?
Its Activity is 153 mmHg.

What about the Blood pressure (Canis familiaris [3]) of the same molecule?
The Blood pressure was 73 mmHg.

And the Blood pressure (Canis familiaris [4])?
The Blood pressure was 48 mmHg.

And the Heart rate (Rattus norvegicus [5])?
The Heart rate was 438 beats min-1.

And the Activity (Rattus norvegicus [6])?
The Activity was 204 mmHg.

And the Response (Rattus norvegicus [7])?
Its Response is 45 mmHg.

What about the Activity (Rattus norvegicus [8]) of the same molecule?
Its Activity is 143 mmHg.

What about the Blood pressure (Canis familiaris [9]) of the same molecule?
The Blood pressure was 47 mmHg.

And the Decrease (Rattus norvegicus [10])?
Its Decrease is 92%.

And the Response (Rattus norvegicus [11])?
Its Response is -61 mmHg.

What about the Heart rate (Rattus norvegicus [12]) of the same molecule?
Its Heart rate is 481 beats min-1.

And the Blood pressure (Canis familiaris [13])?
The Blood pressure was 64 mmHg.

What about the Blood pressure (Canis familiaris [14]) of the same molecule?
The Blood pressure was 60 mmHg.

And the Response (Rattus norvegicus [15])?
Its Response is -61 mmHg.

And the half-life [16]?
Its half-life is 120 min.

And the Decrease (Rattus norvegicus [17])?
Its Decrease is 31%.

And the Decrease (Rattus norvegicus [18])?
The Decrease was 6%.

And the ED30 (Rattus norvegicus [19])?
Its ED30 is 3.5 mg/kg.

And the Activity (Rattus norvegicus [20])?
The Activity was 135 mmHg.

What about the ED30 (Rattus norvegicus [21]) of the same molecule?
Its ED30 is 5.9 mg/kg.

And the Blood pressure (Canis familiaris [22])?
The Blood pressure was 23 mmHg.

And the Heart rate (Rattus norvegicus [23])?
Its Heart rate is 381 beats min-1.

What about the Heart rate (Rattus norvegicus [24]) of the same molecule?
The Heart rate was 374 beats min-1.

And the Response (Rattus norvegicus [25])?
The Response was 18 mmHg.

And the Activity (Rattus norvegicus [26])?
The Activity was 204 mmHg.

What about the Activity (Rattus norvegicus [27]) of the same molecule?
Its Activity is 220 mmHg.
